# Legend:
# Format in all cases: functional, cell-based
# MDA-MB-435 = experiment: Antiproliferative activity against human MDA-MB-435 cells after 96 hrs by CellTiter-Glo luminescent cell viability assay; settings: MDA-MB-435, 96 h
# Outline: (§1)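 Cells were cultured with compound present continuously at 0.3–10000 nM, or without compound, for 96 h. Growth was read by ATP luminescence (CellTiter-Glo). IC50 is the concentration giving 50% growth inhibition versus untreated cells. Vinblastine served as the positive control. Two separate replicate experiments were run.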
# A2780 = experiment: Antiproliferative activity against human A2780 cells after 96 hrs by CellTiter-Glo luminescent cell viability assay; settings: A2780, 96 h
# [1] = Antiproliferative activity against human HS22T1 cells after 96 hrs by CellTiter-Glo luminescent cell viability assay; settings: HS22T1, 96 h; outline: as §1
# U-937 = experiment: Antiproliferative activity against human U937 cells after 96 hrs by CellTiter-Glo luminescent cell viability assay; settings: U-937, 96 h; outline: as §1
# HT-29 = experiment: Antiproliferative activity against human HT29 cells after 96 hrs by CellTiter-Glo luminescent cell viability assay; settings: HT-29, 96 h; outline: as §1
Structure (SMILES),IC50 (MDA-MB-435),IC50 (A2780),IC50 [1],IC50 (U-937),IC50 (HT-29)
CC(=O)O[C@]12OC[C@@]3(C)C(=O)C=C[C@@](C)([C@@H]13)[C@H]1[C@@H](O)[C@H](OC(=O)C(C)C)[C@@]3(C)[C@H](c4ccoc4)C[C@H]4O[C@]43[C@]1(C)C2=O [MALLEASTRONE A],410 nM,490 nM,240 nM,200 nM,240 nM
CC[C@H](C)C(=O)O[C@H]1[C@H](O)[C@@H]2[C@@]3(C)C=CC(=O)[C@]4(C)CO[C@](OC(C)=O)(C(=O)[C@@]2(C)[C@@]25O[C@@H]2C[C@@H](c2ccoc2)[C@]15C)[C@H]34 [MALLEASTRONE B],340 nM,630 nM,230 nM,190 nM,220 nM
CC(=O)O[C@]12OC[C@@]3(C)C(=O)C[C@@H](O)[C@@](C)([C@@H]13)[C@H]1[C@@H](O)[C@H](OC(=O)C(C)C)[C@@]3(C)[C@H](c4ccoc4)C[C@H]4O[C@]43[C@]1(C)C2=O [MALLEASTRONE C],–,18000 nM,–,–,–
CC[C@]1(O)C[C@@H]2CN(CCc3c([nH]c4ccccc34)[C@@](C(=O)OC)(c3cc4c(cc3OC)N(C)[C@H]3[C@@](O)(C(=O)OC)[C@H](OC(C)=O)[C@]5(CC)C=CCN6CC[C@]43[C@@H]65)C2)C1 [VINBLASTINE],0.27 nM,–,1.38 nM,0.49 nM,0.53 nM

# Reference: ChEMBL document CHEMBL1144723, “Antiproliferative limonoids of a Malleastrum sp. from the Madagascar rainforest” (J Nat Prod, 2008)
